# Assay results gathered from unrelated publications.
# BRAF V600E: Serine/threonine-protein kinase B-raf (BRAF, Homo sapiens, UniProt P15056, V600E)
# BRAF: Serine/threonine-protein kinase B-raf (BRAF, Homo sapiens, UniProt P15056)
Compound,target,test,setting,quantity,value
Cc1cc(O)c(-c2ccc([C@@H](C)CN(C)C)cc2)c2c1[nH]c(=O)c1sccc12,BRAF V600E,"cell-free assay, inhibitor","0.1 µM, lysate",inhibition,-5.15%
COc1ccc2[nH]c3c4[nH]c5ccc(OC)cc5c4c4c(c3c2c1)C(=O)NC4=O,BRAF V600E,binding,1 µM,remaining binding,89%
COc1ccc2oc(-c3ccc4nc(N)oc4c3)c/c(=N\c3ccccc3NC(=O)CCN)c2c1,BRAF,binding,1 µM,remaining binding,98%
CCCCC(=O)Nc1ccc(-c2ccc3ncn(CCC)c(=O)c3c2)cn1,BRAF V600E,"binding, competition with immobilised ligand",0.5 µM,remaining binding,95%
C=CC(=O)N1CCC([C@@H]2CCNc3c(C(N)=O)c(-c4ccc(Oc5ccccc5)cc4)nn32)CC1,BRAF V600E,"enzyme activity, inhibitor",1 µM,inhibition,0%
Cc1cc2c(C(N)=O)c(N)n(-c3c(C)ccc(O)c3C)c2nc1C,BRAF V600E,"binding, competition with immobilised ligand",1 µM,remaining binding,0.75%
C=CC(=O)N1CCC[C@@H](n2nc(-c3ccc(Oc4ccccc4)cc3)c3c(N)ncnc32)C1,BRAF,"enzyme activity, inhibitor",1 µM,inhibition,51%
C[C@H]1CC[C@H](n2c3cnccc3c3cnc(Nc4ccc5c(n4)CCN(C(=O)CO)C5)nc32)CC1,BRAF,"cell-free assay, competition with immobilised ligand",1 µM,remaining binding,74%
CO[C@@H]1[C@H](N(C)C(=O)c2ccccc2)C[C@H]2O[C@]1(C)n1c3ccccc3c3c4c(c5c6ccccc6n2c5c31)C(=O)NC4,BRAF,"enzyme activity, inhibitor",1 µM,inhibition,6%
N#Cc1ccc(NC(=O)Nc2ccccc2)cc1,BRAF,"cell-free assay, competition with immobilised ligand",25 µM,remaining binding,100%
CN1CCN(C(=O)c2ccc(NC(=O)Nc3ccc(N(C)c4ccnc(Nc5ccc(CS(C)(=O)=O)cc5)n4)cc3)cc2)CC1,BRAF,"binding, competition with immobilised ligand",1 µM,remaining binding,89%
C1=C/COCc2cc(ccc2OCCN2CCCC2)Nc2nccc(n2)-c2cccc(c2)COC/1,BRAF V600E,binding,0.1 µM,remaining binding,85%
Cc1ccc(NC(=O)c2ccnc(C(F)(F)F)c2)cc1-c1cc(OCCO)nc(N2CCOCC2)c1,BRAF V600E,binding,1 µM,remaining binding,0.35%
CC#CC(=O)N1CCC[C@H]1c1nc(-c2ccc(C(=O)Nc3ccccn3)cc2)c2c(N)nccn12,BRAF V600E,"enzyme activity, inhibitor",1 µM,inhibition,44%
